These results are taken from ChEMBL document CHEMBL1157912, “Impact of nature and length of linker incorporated in agonists on toll-like receptor 9-mediated immune responses” (J Med Chem, 2010).

Assay [1] addresses T1, Toll-like receptor 9 (Homo sapiens) (UniProt Q9NR96).
T1 sequence (whole entry): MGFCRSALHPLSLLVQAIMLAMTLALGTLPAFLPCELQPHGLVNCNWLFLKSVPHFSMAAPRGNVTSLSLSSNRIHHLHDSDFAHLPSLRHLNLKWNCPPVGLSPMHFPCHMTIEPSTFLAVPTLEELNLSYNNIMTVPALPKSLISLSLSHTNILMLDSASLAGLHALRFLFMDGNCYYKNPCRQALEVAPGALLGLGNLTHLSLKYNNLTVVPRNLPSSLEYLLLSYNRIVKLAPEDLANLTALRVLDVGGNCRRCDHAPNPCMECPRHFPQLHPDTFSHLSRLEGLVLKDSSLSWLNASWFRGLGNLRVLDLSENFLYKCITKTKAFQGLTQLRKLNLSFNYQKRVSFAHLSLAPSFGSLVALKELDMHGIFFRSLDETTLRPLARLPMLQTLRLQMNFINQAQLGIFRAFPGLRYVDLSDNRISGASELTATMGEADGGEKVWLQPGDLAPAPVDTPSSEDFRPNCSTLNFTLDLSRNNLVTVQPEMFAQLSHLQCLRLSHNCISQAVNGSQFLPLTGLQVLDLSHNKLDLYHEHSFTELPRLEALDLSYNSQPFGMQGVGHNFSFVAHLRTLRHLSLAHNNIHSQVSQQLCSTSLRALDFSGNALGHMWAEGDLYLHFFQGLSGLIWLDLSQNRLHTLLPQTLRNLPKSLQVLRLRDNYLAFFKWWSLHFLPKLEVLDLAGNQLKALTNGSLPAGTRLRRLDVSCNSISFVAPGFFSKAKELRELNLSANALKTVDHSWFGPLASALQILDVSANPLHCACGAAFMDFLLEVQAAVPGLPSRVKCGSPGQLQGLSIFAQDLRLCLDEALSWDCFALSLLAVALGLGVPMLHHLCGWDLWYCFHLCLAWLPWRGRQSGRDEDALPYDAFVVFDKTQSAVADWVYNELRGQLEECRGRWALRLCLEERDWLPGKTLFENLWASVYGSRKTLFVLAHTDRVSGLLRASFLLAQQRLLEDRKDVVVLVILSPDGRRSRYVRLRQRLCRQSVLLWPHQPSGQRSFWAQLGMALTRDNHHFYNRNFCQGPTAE
In words: Induction of TLR9-mediated immune stimulation in human PBMC assessed as MIP1beta production at 10 ug/ml after 24 hrs by luminex multiplex assay (RVb = 0.03 +/- 0.02 ng/ml).

Assay [2] has as its target T1, Toll-like receptor 9 (Homo sapiens). As to the kind of experiment: Induction of TLR9-mediated immune stimulation in human PBMC assessed as MIP1beta production at 2 ug/ml after 24 hrs by luminex multiplex assay (RVb = 0.03 +/- 0.02 ng/ml).
For assay [3] the target is unchanged. As to the kind of experiment: Induction of TLR9-mediated immune stimulation in human PBMC assessed as MCP1 production at 2 ug/ml after 24 hrs by luminex multiplex assay (RVb = 0.08 +/- 0.02 ng/ml).
The target is the same in assay [4]. In words: Induction of TLR9-mediated immune stimulation in human PBMC assessed as IL2R production at 10 ug/ml after 24 hrs by luminex multiplex assay (RVb = 0.02 +/- 0.01 ng/ml).
Assay [5] addresses T2, Toll-like receptor 9 (Mus musculus) (UniProt Q9EQU3).
T2 sequence (whole entry): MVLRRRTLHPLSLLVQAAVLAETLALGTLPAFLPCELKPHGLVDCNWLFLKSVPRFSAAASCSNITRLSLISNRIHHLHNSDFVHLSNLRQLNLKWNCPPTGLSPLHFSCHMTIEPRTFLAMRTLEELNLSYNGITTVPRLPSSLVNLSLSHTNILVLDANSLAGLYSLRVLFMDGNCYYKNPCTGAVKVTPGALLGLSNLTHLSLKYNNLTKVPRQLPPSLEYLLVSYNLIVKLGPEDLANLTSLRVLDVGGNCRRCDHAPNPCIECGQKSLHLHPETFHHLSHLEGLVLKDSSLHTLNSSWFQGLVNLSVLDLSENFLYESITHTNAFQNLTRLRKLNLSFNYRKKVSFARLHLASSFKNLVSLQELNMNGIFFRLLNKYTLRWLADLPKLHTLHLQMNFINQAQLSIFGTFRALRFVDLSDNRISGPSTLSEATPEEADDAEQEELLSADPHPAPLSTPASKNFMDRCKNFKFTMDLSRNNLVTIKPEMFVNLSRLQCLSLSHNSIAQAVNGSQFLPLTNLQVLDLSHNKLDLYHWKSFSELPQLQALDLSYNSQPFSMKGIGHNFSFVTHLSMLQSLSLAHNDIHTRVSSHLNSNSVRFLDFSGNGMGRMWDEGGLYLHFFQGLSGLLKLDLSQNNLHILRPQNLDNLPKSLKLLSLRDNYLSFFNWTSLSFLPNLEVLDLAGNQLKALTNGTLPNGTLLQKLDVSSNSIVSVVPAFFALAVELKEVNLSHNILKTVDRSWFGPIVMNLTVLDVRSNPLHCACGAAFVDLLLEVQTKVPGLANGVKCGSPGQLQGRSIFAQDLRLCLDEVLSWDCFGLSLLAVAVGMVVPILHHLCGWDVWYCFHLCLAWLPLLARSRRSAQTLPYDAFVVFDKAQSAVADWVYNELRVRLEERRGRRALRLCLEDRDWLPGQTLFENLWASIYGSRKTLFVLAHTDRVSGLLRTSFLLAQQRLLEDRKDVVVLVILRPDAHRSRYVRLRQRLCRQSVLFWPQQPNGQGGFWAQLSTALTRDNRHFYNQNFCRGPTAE
As to the kind of experiment: Induction of TLR9-mediated IL12 production in C57BL/6 mouse spleen cells after 24 hrs by ELISA. In kind it is cell-based. The method, boiled down:
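C57BL/6 mouse spleen cells were cultured with agonists at 0.1, 0.3, 1, 3 and 10 μg/mL for 24 h. Secreted IL-12 and IL-6 in the supernatants were measured by ELISA. Values are averages of triplicate wells from one representative of at least two independent experiments.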
A general note: ELISA stands for enzyme-linked immunosorbent assay.

Assay [6] concerns the target T1, Toll-like receptor 9 (Homo sapiens). As to the kind of experiment: Induction of TLR9-mediated immune stimulation in human PBMC assessed as MCP1 production at 10 ug/ml after 24 hrs by luminex multiplex assay (RVb = 0.08 +/- 0.02 ng/ml).
Assay [7] concerns the target T2, Toll-like receptor 9 (Mus musculus). In words: Activation of mouse TLR9 expressed in HEK293 cells assessed as induction of NF-kappaB activity after 18 hrs by SEAP assay. In kind it is cell-based. The method, boiled down:
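HEK293 cells stably expressing mouse TLR9 were grown in DMEM with 10% heat-inactivated FBS. At 80% confluence they were transiently transfected with a SEAP reporter plasmid (100 ng/well, lipofectamine) for 6 h. Medium was then replaced and agonists were added for 18 h. Supernatant SEAP was read with QuantiBlue substrate at 620-645 nm. Results are expressed as fold NF-κB activity over PBS control.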

Assay [8] concerns the target T1, Toll-like receptor 9 (Homo sapiens). In words: Induction of TLR9-mediated immune stimulation in human PBMC assessed as IL1Ralpha production at 10 ug/ml after 24 hrs by luminex multiplex assay (RVb = 0.12 +/- 0.03 ng/ml).
The target is the same in assay [9]. In words: Induction of TLR9-mediated immune stimulation in human PBMC assessed as RANTES production at 2 ug/ml after 24 hrs by luminex multiplex assay (RVb = 0.05 +/- 0.04 ng/ml).

`Cc1cn([C@H]2C[C@H](O[C@@H]3C[C@@H](O)C[C@@H](OP(=O)(S)O[C@H]4C[C@H](n5cc(C)c(=O)[nH]c5=O)O[C@@H]4COP(=O)(S)O[C@H]4[C@@H](O)[C@H](n5ccc(N)nc5=O)O[C@@H]4COP(=O)(S)O[C@H]4C[C@H](n5cc(C)c(=O)[nH]c5=O)O[C@@H]4COP(=O)(S)O[C@H]4C[C@H](n5cc(C)c(=O)[nH]c5=O)O[C@@H]4COP(=O)(S)O[C@H]4C[C@H](n5ccc6c(=O)[nH]c(N)nc65)O[C@@H]4COP(=O)(S)O[C@H]4[C@@H](O)[C@H](n5ccc(N)nc5=O)O[C@@H]4COP(=O)(S)O[C@H]4C[C@H](n5cc(C)c(=O)[nH]c5=O)O[C@@H]4COP(=O)(S)O[C@H]4[C@@H](O)[C@H](n5cnc6c(=O)[nH]c(N)nc65)O[C@@H]4COP(=O)(S)O[C@H]4C[C@H](n5cc(C)c(=O)[nH]c5=O)O[C@@H]4COP(=O)(S)O[C@H]4[C@@H](O)[C@H](n5ccc(N)nc5=O)O[C@@H]4COP(=O)(S)O[C@H]4C[C@H](n5cc(C)c(=O)[nH]c5=O)O[C@@H]4CO)C3)[C@@H](COP(=O)(S)O[C@H]3[C@@H](O)[C@H](n4ccc(N)nc4=O)O[C@@H]3COP(=O)(S)O[C@H]3C[C@H](n4cc(C)c(=O)[nH]c4=O)O[C@@H]3COP(=O)(S)O[C@H]3C[C@H](n4cc(C)c(=O)[nH]c4=O)O[C@@H]3COP(=O)(S)O[C@H]3C[C@H](n4ccc5c(=O)[nH]c(N)nc54)O[C@@H]3COP(=O)(S)O[C@H]3[C@@H](O)[C@H](n4ccc(N)nc4=O)O[C@@H]3COP(=O)(S)O[C@H]3C[C@H](n4cc(C)c(=O)[nH]c4=O)O[C@@H]3COP(=O)(S)O[C@H]3[C@@H](O)[C@H](n4cnc5c(=O)[nH]c(N)nc54)O[C@@H]3COP(=O)(S)O[C@H]3C[C@H](n4cc(C)c(=O)[nH]c4=O)O[C@@H]3COP(=O)(S)O[C@H]3[C@@H](O)[C@H](n4ccc(N)nc4=O)O[C@@H]3COP(=O)(S)O[C@H]3C[C@H](n4cc(C)c(=O)[nH]c4=O)O[C@@H]3CO)O2)c(=O)[nH]c1=O` (some centres undefined): the Activity is 2.45 ng/mL in assay [1]; 0.12 ng/mL in assay [2]; 0.25 ng/mL in [3]; 0.29 ng/mL in assay [4]; “Dose-dependent effect” in assay [5]; 9.5 ng/mL in assay [6]. Also, the Activity result in [7] is “Dose-dependent effect”; in assay [8], 109 ng/mL; in assay [9] it was 0.5 ng/mL.
